# Test results published in ChEMBL document CHEMBL5247577, “Improved Selective Class I HDAC and Novel Selective HDAC3 Inhibitors: Beyond Hydroxamic Acids and Benzamides” (ACS Med Chem Lett, 2019).
# Calls of active or inactive are those of the source. No cut-off for these calls is given here.
# Key:
# [1] = target: Histone deacetylase 4 (Homo sapiens) (UniProt P56524); assay: Inhibition of human HDAC4 at 5 uM
# [2] = AUC in Wistar rat plasma at 5 to 20 mg/kg, po by LC/MS/MS analysis; type: ADME, organism-based; parameters: route po; details: dose 5-20 mg/kg
# In short: (§1)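 Compound given orally as its tartrate salt at 20 mg/kg in mouse, 10 mg/kg in rat and 5 mg/kg in minipig.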
# [3] = Volume of distribution at steady state in NMRI mouse at 20 mg/kg, po or 2 mg/kg, iv by LC/MS/MS analysis; type: ADME, organism-based; details: in vivo
# In short: (§2)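 Compound dosed as the tartrate salt. Oral doses were 20 mg/kg in mouse, 10 mg/kg in rat and 5 mg/kg in minipig.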
# Histone deacetylase 1 = Histone deacetylase 1 (Homo sapiens, UniProt Q13547); assay: Inhibition of human recombinant his tagged HDAC1 expressed in baculovirus expression system using FLUOR DE LYS-SIRT1 as fluorogenic substrate preincubated for 10 mins followed by substrate addition and measured after 1 hr by spectrophotometer based analysis
# [4] = AUC in Gottigen pig plasma 5 to 20 mg/kg, po by LC/MS/MS analysis; type: ADME, organism-based, Sus scrofa; parameters: route po; details: dose 5-20 mg/kg; in short: as §1
# [5] = Half life in Wistar rat plasma at 10 mg/kg, po or 2 mg/kg,iv by LC/MS/MS analysis; type: ADME, organism-based; in short: as §2
# Histone deacetylase 3 = Histone deacetylase 3 (Homo sapiens, UniProt O15379); assay: Inhibition of human HDAC3 expressed in baculovirus infected insect cells using FLUOR DE LYS-SIRT1 as fluorogenic substrate preincubated for 10 mins followed by substrate addition and measured after 1 hr by spectrophotometer based analysis
# [6] = target: T1, Histone deacetylase 7 (Homo sapiens) (UniProt Q8WUI4); assay: Inhibition of human HDAC7 at 5 uM
# T1 sequence (whole entry): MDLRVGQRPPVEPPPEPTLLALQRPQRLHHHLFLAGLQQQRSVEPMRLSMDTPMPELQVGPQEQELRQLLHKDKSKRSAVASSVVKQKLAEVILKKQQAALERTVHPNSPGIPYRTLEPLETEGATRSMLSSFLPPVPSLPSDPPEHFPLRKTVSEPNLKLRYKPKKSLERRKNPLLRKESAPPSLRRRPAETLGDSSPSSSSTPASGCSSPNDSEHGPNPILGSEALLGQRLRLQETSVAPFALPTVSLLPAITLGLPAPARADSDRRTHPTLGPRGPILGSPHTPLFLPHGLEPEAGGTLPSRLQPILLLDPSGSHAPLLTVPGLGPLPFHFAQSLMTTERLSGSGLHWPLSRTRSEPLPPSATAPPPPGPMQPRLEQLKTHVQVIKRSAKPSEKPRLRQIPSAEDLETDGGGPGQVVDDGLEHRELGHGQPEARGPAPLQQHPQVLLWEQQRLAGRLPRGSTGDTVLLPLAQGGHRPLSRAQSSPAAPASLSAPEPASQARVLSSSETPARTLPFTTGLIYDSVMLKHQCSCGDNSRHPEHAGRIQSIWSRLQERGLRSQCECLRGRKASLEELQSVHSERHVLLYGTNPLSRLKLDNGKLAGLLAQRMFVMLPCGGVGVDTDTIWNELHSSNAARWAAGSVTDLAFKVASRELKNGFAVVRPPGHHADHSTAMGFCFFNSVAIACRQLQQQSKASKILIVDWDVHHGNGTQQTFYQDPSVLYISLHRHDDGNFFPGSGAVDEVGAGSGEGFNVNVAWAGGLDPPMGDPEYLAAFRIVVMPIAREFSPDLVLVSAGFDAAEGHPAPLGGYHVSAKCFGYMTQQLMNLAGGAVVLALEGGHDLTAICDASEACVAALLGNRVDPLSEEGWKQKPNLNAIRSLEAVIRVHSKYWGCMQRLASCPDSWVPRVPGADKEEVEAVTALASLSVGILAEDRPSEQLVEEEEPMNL
# [7] = target: Histone deacetylase 5 (Homo sapiens) (UniProt Q9UQL6); assay: Inhibition of human HDAC5 at 5 uM
# Sequence of Histone deacetylase 5 (Homo sapiens) (Q9UQL6 whole entry): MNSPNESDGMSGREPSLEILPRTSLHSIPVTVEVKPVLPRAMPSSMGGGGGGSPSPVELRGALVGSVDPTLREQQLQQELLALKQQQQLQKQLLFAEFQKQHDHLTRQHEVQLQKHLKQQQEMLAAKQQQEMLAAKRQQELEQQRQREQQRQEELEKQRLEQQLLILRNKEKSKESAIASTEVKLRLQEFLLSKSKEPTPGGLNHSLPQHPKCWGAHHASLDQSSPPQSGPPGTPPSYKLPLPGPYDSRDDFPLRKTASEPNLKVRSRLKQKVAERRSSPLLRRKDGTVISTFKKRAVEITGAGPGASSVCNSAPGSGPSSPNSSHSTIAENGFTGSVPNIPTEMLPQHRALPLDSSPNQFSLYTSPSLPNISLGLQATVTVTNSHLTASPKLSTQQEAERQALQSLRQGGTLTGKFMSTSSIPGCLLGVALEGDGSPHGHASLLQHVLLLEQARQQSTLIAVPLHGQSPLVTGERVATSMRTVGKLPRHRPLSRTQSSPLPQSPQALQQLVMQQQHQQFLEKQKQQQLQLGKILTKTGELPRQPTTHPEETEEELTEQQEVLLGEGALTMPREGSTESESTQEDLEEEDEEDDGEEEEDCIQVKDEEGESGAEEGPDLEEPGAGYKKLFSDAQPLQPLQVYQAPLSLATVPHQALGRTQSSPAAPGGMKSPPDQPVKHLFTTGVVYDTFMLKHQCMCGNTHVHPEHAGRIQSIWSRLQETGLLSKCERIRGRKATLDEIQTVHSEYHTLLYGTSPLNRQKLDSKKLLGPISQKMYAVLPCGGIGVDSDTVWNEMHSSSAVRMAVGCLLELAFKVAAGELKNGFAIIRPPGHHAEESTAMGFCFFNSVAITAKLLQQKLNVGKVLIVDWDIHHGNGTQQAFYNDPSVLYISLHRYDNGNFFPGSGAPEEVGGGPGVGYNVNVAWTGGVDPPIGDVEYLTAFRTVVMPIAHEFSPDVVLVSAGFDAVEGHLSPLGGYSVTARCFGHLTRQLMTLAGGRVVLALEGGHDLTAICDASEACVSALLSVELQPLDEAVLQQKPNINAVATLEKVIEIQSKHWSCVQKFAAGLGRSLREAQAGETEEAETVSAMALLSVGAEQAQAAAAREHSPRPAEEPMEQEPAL
# Sequence of Histone deacetylase 3 (O15379 whole entry): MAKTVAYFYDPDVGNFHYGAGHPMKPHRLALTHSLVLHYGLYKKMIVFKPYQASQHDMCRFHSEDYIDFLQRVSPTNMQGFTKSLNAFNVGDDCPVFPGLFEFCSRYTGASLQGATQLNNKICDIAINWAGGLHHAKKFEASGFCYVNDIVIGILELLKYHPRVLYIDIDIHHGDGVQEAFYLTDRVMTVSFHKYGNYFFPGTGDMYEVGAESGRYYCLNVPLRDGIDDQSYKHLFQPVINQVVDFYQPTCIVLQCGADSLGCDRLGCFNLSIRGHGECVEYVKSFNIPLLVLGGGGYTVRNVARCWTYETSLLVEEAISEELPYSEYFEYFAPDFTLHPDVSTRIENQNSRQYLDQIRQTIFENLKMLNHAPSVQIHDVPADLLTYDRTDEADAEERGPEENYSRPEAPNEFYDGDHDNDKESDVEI
# Sequence of Histone deacetylase 1 (Q13547 whole entry): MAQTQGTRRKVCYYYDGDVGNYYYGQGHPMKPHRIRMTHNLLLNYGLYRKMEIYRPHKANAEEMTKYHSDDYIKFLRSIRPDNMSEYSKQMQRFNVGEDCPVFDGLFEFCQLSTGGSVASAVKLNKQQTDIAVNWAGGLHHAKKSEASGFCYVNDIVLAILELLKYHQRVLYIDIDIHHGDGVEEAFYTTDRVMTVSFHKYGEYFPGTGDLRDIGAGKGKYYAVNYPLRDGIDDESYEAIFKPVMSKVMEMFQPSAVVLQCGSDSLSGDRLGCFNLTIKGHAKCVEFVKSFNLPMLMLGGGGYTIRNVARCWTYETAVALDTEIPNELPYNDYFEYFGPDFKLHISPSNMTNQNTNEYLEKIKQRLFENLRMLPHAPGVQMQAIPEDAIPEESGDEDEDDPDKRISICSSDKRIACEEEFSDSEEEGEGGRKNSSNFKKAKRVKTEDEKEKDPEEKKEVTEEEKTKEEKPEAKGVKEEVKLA
# Sequence of Histone deacetylase 4 (Homo sapiens) (P56524 whole entry): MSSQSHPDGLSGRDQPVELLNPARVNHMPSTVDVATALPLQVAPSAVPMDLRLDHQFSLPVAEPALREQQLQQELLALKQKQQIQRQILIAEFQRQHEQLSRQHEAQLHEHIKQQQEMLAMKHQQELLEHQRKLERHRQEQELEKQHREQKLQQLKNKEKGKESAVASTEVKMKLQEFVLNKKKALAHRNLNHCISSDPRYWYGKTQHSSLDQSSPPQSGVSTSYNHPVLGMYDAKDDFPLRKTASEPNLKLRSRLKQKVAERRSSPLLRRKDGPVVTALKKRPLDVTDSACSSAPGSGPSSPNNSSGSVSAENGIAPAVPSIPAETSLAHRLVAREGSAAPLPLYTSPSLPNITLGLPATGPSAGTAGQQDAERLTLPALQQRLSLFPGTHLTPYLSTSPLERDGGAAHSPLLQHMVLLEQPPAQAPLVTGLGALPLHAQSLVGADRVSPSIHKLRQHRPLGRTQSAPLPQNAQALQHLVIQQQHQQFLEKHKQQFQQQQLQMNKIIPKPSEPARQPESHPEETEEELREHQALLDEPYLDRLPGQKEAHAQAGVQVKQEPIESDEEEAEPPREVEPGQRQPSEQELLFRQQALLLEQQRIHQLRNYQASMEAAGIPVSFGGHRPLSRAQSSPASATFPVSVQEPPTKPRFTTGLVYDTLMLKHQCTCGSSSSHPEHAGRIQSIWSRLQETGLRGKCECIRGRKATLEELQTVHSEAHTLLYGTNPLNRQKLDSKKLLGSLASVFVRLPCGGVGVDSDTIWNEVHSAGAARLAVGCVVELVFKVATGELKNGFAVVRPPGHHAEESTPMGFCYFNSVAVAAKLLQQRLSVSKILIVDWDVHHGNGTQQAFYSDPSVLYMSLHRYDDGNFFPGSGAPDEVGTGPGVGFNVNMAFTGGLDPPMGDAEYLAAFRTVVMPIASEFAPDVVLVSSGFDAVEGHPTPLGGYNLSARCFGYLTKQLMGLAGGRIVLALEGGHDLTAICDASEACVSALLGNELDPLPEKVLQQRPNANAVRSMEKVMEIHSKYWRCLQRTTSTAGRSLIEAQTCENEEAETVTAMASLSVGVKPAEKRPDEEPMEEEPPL
structure (smiles),measurement,setting,value
CCC(=O)CCCCC[C@H](NC(=O)C1CN(C)C1)c1ncc(-c2cc3ccccc3nc2OC)o1,inhibition,[1],inactive
same,AUC,[2],21.5 µM·h
same,Vdss,[3],3.2 L/kg
same,IC50,Histone deacetylase 1,1.7 nM
same,AUC,[4],2.6 µM·h
same,half-life,[5],3.3 h
same,IC50,Histone deacetylase 3,1.1 nM
same,inhibition,[6],inactive
same,inhibition,[7],inactive
